Experimental data gathered from unrelated publications.
Lines come from different studies, so protocols differ.
Target: 1-phosphatidylinositol 3-phosphate 5-kinase (PIKFYVE, Homo sapiens, UniProt Q9Y2I7)

C[C@@H]1CCN(c2nccc(-c3cnn4ncccc34)n2)C1 — remaining binding (binding; 1 µM): 99%
O=C(NCCCN1CCOCC1)c1ccc(Nc2nccc(-c3cc4ccccc4s3)n2)cc1 — remaining binding (binding, competition with immobilised ligand; 1 µM): 0.3%
FC(F)(F)c1ccc2c(c1)nc(-c1cccnc1)n2C1CC1 — remaining binding (cell-free assay, competition with immobilised ligand; 1 µM): 99%
CN(C)c1ncc(F)c(-c2cnn3ncccc23)n1 — remaining binding (binding; 1 µM): 100%
CO[C@H]1CC[C@H](CNc2ccc(S(=O)(=O)NC(=O)c3ccc(N4CCN(CC5=C(c6ccc(Cl)cc6)CC(C)(C)CC5)CC4)cc3Oc3cnc4[nH]ccc4c3)cc2[N+](=O)[O-])CC1 — remaining binding (cell-free assay, competition with immobilised ligand; 1 µM): 89%
O=C(c1ccc(Nc2ncc(Cl)c(-c3ccc(Cl)s3)n2)cc1)N1CCC(N2CCCC2)CC1 — remaining binding (binding, competition with immobilised ligand; 1 µM): 32%
COc1cnc(Nc2cccc(S(N)(=O)=O)c2)nc1N1CCN(c2ccccc2)C(=O)C1 — remaining binding (binding, competition with immobilised ligand; 1 µM): 100%
CN(C)c1nccc(-c2cnc3ncccn23)n1 — remaining binding (binding; 1 µM): 78%
COc1ccc2c(c1)O[C@@H](c1ccc(OC)c(OC)c1)C[C@H]2NC(=O)C1(c2ccc3c(c2)OC(F)(F)O3)CC1 — remaining binding (cell-free assay, competition with immobilised ligand; 1 µM): 100%
COc1ncc2cc3ccccc3nc2c1C#N — remaining binding (cell-free assay, competition with immobilised ligand; 5 µM): 90%
FC(F)(F)Oc1cccc(-c2cnc3ccc(-c4ccncc4)nn23)c1 — remaining binding (cell-free assay, competition with immobilised ligand; 5 µM): 2.4%
O=C(c1ccc(Nc2ncc(Cl)c(-c3cc4ccccc4s3)n2)cc1)N1CCC(N2CCCC2)CC1 — remaining binding (binding, competition with immobilised ligand; 1 µM): 72%
CN(c1ccnc(CNc2nc(Nc3ccc4c(c3)CC(=O)N4)ncc2C(F)(F)F)n1)S(C)(=O)=O — remaining binding (cell-free assay, competition with immobilised ligand; 1 µM): 100%
c1cnn2ncc(-c3ccnc(N4CCC45COC5)n3)c2c1 — remaining binding (binding; 1 µM): 92%
CC(C)CC(=O)N1CCc2nc(-c3ccc(Br)cc3)nc(N(C)Cc3ccccc3)c2C1 — remaining binding (cell-free assay, competition with immobilised ligand; 0.1 µM): 91%
CNC(=O)[C@@H]1CC[C@@H](n2c(-c3ccc4cnccc4c3)nc3ccc(C(=O)NCc4cccc(C(N)=O)c4)cc32)C1 — remaining binding (binding, competition with immobilised ligand; 1 µM): 14%
CS(=O)(=O)N1CCCC(NC(=O)[C@H](CCC2CCCCC2)NC(=O)c2ccc(CNc3ncnc4c3nnn4-c3ccccc3)cc2)C1 (stereo partly shown) — remaining binding (cell-free assay, competition with immobilised ligand; 0.1 µM): 61%
CC1CCCN1c1nccc(-c2cnn3ncccc23)n1 (stereo not shown) — remaining binding (binding; 1 µM): 100%
O=C(NCC1CCOCC1)c1n[nH]cc1NC(=O)c1c(F)cccc1F — remaining binding (binding, competition with immobilised ligand; 1 µM): 100%
